Source: ChEMBL document CHEMBL6083196, “Synthesis and cytotoxic activity of madecassic acid-silybin conjugate compounds in liver cancer cells” (2024)

Key:
HepG2 [1] = assay: Induction of apoptosis in human HepG2 cells assessed as fold change in caspase-3 level at 0.3 times GI50 incubated for 24 hrs by colorimetric assay relative to control; assay type: functional
Outline: (§1)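 Lysates taken from HepG2 cells 1, 6 or 24 h after treatment at 0.3×, 1× or 3× GI50. Lysis on ice for 10 min, then 10 000 × g spin; protein measured by Bradford. 80 μg protein incubated with DTT and DEVD-pNA substrate for 1 h at 37 °C, in triplicate; absorbance read at 405 nm. Result expressed as fold change versus untreated cells. Camptothecin 0.5 μM as control; mean and SE reported.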

Hep 3B2 = assay: Cytotoxicity against human Hep3B cells incubated for 96 hrs by MTT assay; assay type: functional
Outline: (§2)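 Cells grown in DMEM with 10% FBS and 1% antibiotic at 37 °C, 5% CO2. Trypsinised, seeded at 3 × 10^4 cells per mL, treated over an eight-point titration for 96 h. MTT (0.5 mg mL−1) added for 4 h at 37 °C, formazan dissolved in DMSO, absorbance read at 570 nm. GI50 is the concentration halving the MTT signal versus untreated control. Ellipticine served as reference; n ≥ 3 repeats.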

HepG2 [2] = assay: Induction of cell cycle arrest in human HepG2 cells assessed as accumulation at S phase at 3 times IC50 incubated for 24 hrs by PI staining based flow cytometry (reference value: 46.83 %); assay type: functional
HepG2 [3] = assay: Cytotoxicity against human HepG2 cells incubated for 96 hrs by MTT assay; assay type: functional; outline: as §2
HepG2 [4] = assay: Induction of cell cycle arrest in human HepG2 cells assessed as accumulation at G2/M phase at 3 times IC50 incubated for 24 hrs by PI staining based flow cytometry (reference value: 27.69 %); assay type: functional
HepG2 [5] = assay: Induction of apoptosis in human HepG2 cells assessed as late apoptotic cells at 3 times GI50 incubated for 24 hrs by Annexin V-FITC/PI staining based flow cytometry (reference value: 3.06 %); assay type: functional
HepG2 [6] = assay: Induction of cell cycle arrest in human HepG2 cells assessed as accumulation at G2/M phase at IC50 incubated for 24 hrs by PI staining based flow cytometry (reference value: 27.69 %); assay type: functional
HepG2 [7] = assay: Induction of apoptosis in human HepG2 cells assessed as early apoptotic cells at 3 times GI50 incubated for 24 hrs by Annexin V-FITC/PI staining based flow cytometry (reference value: 2.98 %); assay type: functional
HepG2 [8] = assay: Induction of apoptosis in human HepG2 cells assessed as necrotic cells at 3 times GI50 incubated for 24 hrs by Annexin V-FITC/PI staining based flow cytometry (reference value: 5.34 %); assay type: functional
Huh-7 = assay: Cytotoxicity against human Huh-7 cells incubated for 96 hrs by MTT assay; assay type: functional; outline: as §2
HepG2 [9] = assay: Induction of apoptosis in human HepG2 cells assessed as fold change in caspase-3 level at 0.3 times GI50 incubated for 1 hr by colorimetric assay relative to control; assay type: functional; outline: as §1
HepG2 [10] = assay: Induction of apoptosis in human HepG2 cells assessed as late apoptotic cells at GI50 incubated for 24 hrs by Annexin V-FITC/PI staining based flow cytometry (reference value: 3.06 %); assay type: functional
[11] = Cytotoxicity against human Huh-7R cells incubated for 96 hrs by MTT assay; assay type: functional; outline: as §2
HepG2 [12] = assay: Induction of apoptosis in human HepG2 cells assessed as early apoptotic cells at GI50 incubated for 24 hrs by Annexin V-FITC/PI staining based flow cytometry (reference value: 2.98 %); assay type: functional
HepG2 [13] = assay: Induction of apoptosis in human HepG2 cells assessed as fold change in caspase-3 level at 0.3 times GI50 incubated for 6 hrs by colorimetric assay relative to control; assay type: functional; outline: as §1
HepG2 [14] = assay: Induction of cell cycle arrest in human HepG2 cells assessed as accumulation at S phase at IC50 incubated for 24 hrs by PI staining based flow cytometry (reference value: 46.83 %); assay type: functional
HepG2 [15] = assay: Induction of apoptosis in human HepG2 cells assessed as viable cells at GI50 incubated for 24 hrs by Annexin V-FITC/PI staining based flow cytometry (reference value: 88.62 %); assay type: functional
HepG2 [16] = assay: Induction of apoptosis in human HepG2 cells assessed as fold change in caspase-3 level at GI50 incubated for 1 hr by colorimetric assay relative to control; assay type: functional; outline: as §1
HepG2 [17] = assay: Induction of apoptosis in human HepG2 cells assessed as viable cells at 3 times GI50 incubated for 24 hrs by Annexin V-FITC/PI staining based flow cytometry (reference value: 88.62 %); assay type: functional
HepG2 [18] = assay: Induction of apoptosis in human HepG2 cells assessed as fold change in caspase-3 level at GI50 incubated for 6 hrs by colorimetric assay relative to control; assay type: functional; outline: as §1
HepG2 [19] = assay: Induction of apoptosis in human HepG2 cells assessed as necrotic cells at GI50 incubated for 24 hrs by Annexin V-FITC/PI staining based flow cytometry (reference value: 5.34 %); assay type: functional
HepG2 [20] = assay: Induction of apoptosis in human HepG2 cells assessed as fold change in caspase-3 level at 3 times GI50 incubated for 24 hrs by colorimetric assay relative to control; assay type: functional; outline: as §1
HepG2 [21] = assay: Induction of cell cycle arrest in human HepG2 cells assessed as accumulation at G0/G1 phase at IC50 incubated for 24 hrs by PI staining based flow cytometry (reference value: 24.63 %); assay type: functional
HepG2 [22] = assay: Induction of apoptosis in human HepG2 cells assessed as fold change in caspase-3 level at GI50 incubated for 24 hrs by colorimetric assay relative to control; assay type: functional; outline: as §1
HepG2 [23] = assay: Induction of apoptosis in human HepG2 cells assessed as fold change in caspase-3 level at 3 times GI50 incubated for 6 hrs by colorimetric assay relative to control; assay type: functional; outline: as §1
HepG2 [24] = assay: Induction of apoptosis in human HepG2 cells assessed as fold change in caspase-3 level at 3 times GI50 incubated for 1 hr by colorimetric assay relative to control; assay type: functional; outline: as §1
HepG2 [25] = assay: Induction of cell cycle arrest in human HepG2 cells assessed as accumulation at G0/G1 phase at 3 times IC50 incubated for 24 hrs by PI staining based flow cytometry (reference value: 24.63 %); assay type: functional
HepG2 [26] = assay: Induction of apoptosis in human HepG2 cells assessed as viable cells incubated for 24 hrs by Annexin V-FITC/PI staining based flow cytometry (reference value: 88.62 %); assay type: functional
HepG2 [27] = assay: Induction of apoptosis in human HepG2 cells assessed as necrotic cells incubated for 24 hrs by Annexin V-FITC/PI staining based flow cytometry (reference value: 5.34 %); assay type: functional
HepG2 [28] = assay: Induction of apoptosis in human HepG2 cells assessed as fold change in caspase-3 level at 0.5 uM incubated for 1 hr by colorimetric assay relative to control
HepG2 [29] = assay: Induction of apoptosis in human HepG2 cells assessed as early apoptotic cells incubated for 24 hrs by Annexin V-FITC/PI staining based flow cytometry (reference value: 2.98 %); assay type: functional
HepG2 [30] = assay: Induction of apoptosis in human HepG2 cells assessed as fold change in caspase-3 level at 0.5 uM incubated for 6 hrs by colorimetric assay relative to control
HepG2 [31] = assay: Induction of apoptosis in human HepG2 cells assessed as fold change in caspase-3 level at 0.5 uM incubated for 24 hrs by colorimetric assay relative to control
HepG2 [32] = assay: Induction of apoptosis in human HepG2 cells assessed as late apoptotic cells incubated for 24 hrs by Annexin V-FITC/PI staining based flow cytometry (reference value: 3.06 %); assay type: functional

Compound	fold change (FC) (HepG2 [1])	GI50 (Hep 3B2)	Activity (HepG2 [2])	GI50 (HepG2 [3])	Activity (HepG2 [4])	Activity (HepG2 [5])	Activity (HepG2 [6])	Activity (HepG2 [7])	Activity (HepG2 [8])	GI50 (Huh-7)	fold change (FC) (HepG2 [9])	Activity (HepG2 [10])	GI50 [11]	Activity (HepG2 [12])	fold change (FC) (HepG2 [13])	Activity (HepG2 [14])	Activity (HepG2 [15])	fold change (FC) (HepG2 [16])	Activity (HepG2 [17])	fold change (FC) (HepG2 [18])	also measured
COc1cc([C@H]2Oc3cc([C@H]4Oc5cc(O)cc(O)c5C(=O)[C@@H]4OC(=O)CNC(=O)[C@]45CC[C@@H](C)[C@H](C)[C@H]4C4=CC[C@@H]6[C@@]7(C)C[C@@H](OC(C)=O)[C@H](OC(C)=O)[C@@](C)(COC(C)=O)[C@@H]7[C@H](O)C[C@@]6(C)[C@]4(C)CC5)ccc3O[C@@H]2CO)ccc1O	1.62	9.61 µM	60.41%	32.5 µM	11.8%	0.91%	9.78%	1.28%	13.81%	13.8 µM	0.59	4.92%	14.2 µM	10.65%	0.76	61.09%	71.11%	0.76	84%	1.09	Activity (HepG2 [19]): 13.32%; fold change (FC) (HepG2 [20]): 1.37; Activity (HepG2 [21]): 26.72%; fold change (FC) (HepG2 [22]): 1.86; fold change (FC) (HepG2 [23]): 1.27; fold change (FC) (HepG2 [24]): 1.69; Activity (HepG2 [25]): 27.07%
CC[C@@]1(O)C(=O)OCc2c1cc1n(c2=O)Cc2cc3ccccc3nc2-1 [CAMPTOTHECIN]																					Activity (HepG2 [26]): 79.08%; Activity (HepG2 [27]): 3.85%; fold change (FC) (HepG2 [28]): 1.94; Activity (HepG2 [29]): 14.78%; fold change (FC) (HepG2 [30]): 2.21; fold change (FC) (HepG2 [31]): 2.19; Activity (HepG2 [32]): 2.3%
C[C@H]1[C@H](C)CC[C@]2(C(=O)O)CC[C@]3(C)C(=CC[C@@H]4[C@@]5(C)C[C@@H](O)[C@H](O)[C@@](C)(CO)[C@@H]5[C@H](O)C[C@]43C)[C@H]12 [MADECASSIC ACID]	0.99	178 µM	24.25%	161 µM	20.71%	6.16%	21.51%	13.37%	8.44%	198 µM	0.74	4.29%	215 µM	9%	0.81	58.52%	80.48%	0.94	72.03%	1.16	Activity (HepG2 [19]): 6.23%; fold change (FC) (HepG2 [20]): 0.54; Activity (HepG2 [21]): 19.29%; fold change (FC) (HepG2 [22]): 0.68; fold change (FC) (HepG2 [23]): 1.71; fold change (FC) (HepG2 [24]): 0.97; Activity (HepG2 [25]): 54.22%
